Test results reported in ChEMBL document CHEMBL4359831, “Chemoproteomics of an Indole-Based Quinone Epoxide Identifies Druggable Vulnerabilities in Vancomycin-Resistant Staphylococcus aureus” (J Med Chem, 2019).
Converted amounts (≈) assume the structure as drawn. The source made the active and inactive calls. No cut-off for these calls is given here.

Columns and labels:
[1] = tested on: Staphylococcus aureus; assay: Antibacterial activity against vancomycin-resistant Staphylococcus aureus HIP11714 after 16 to 18 hrs by CLSI M07-A10 protocol based dilution method; type: functional
[2] = Cytotoxicity against African green monkey Vero cells after 72 hrs by MTT assay; type: cell-based; conditions: chlorocebus sabaeus
[3] = tested on: Staphylococcus aureus; assay: Binding affinity to Staphylococcus aureus ATCC 29213 Hydroxyethylthiazole kinase at 10 uM in presence of 9-(Pent-4-yn-1-yl)-1a,10a-dihydro-2H-oxireno[2',3':4,5]-benzo[1,2-a]carbazole-2,10(9H)-dione after 1 hr by biotin-azide fluorescence dependent LC-MS/MS-based ABPP assay
In short: (§1)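 Competitive LC–MS/MS ABPP on S. aureus soluble proteome. Pretreatment 1 h with DMSO, compound (10 μM), comparator (10 μM) or iodoacetamide (10 mM). Chase with alkyne probe (10 μM, 1 h), then Cu-catalysed click with biotin-azide and LC–MS/MS. Targets were proteins at ratio ≤0.1 versus DMSO in the compound and IAM groups and ~1 in the comparator group.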

[4] = tested on: Staphylococcus aureus; assay: Antibacterial activity against vancomycin-resistant Staphylococcus aureus SA-71080 after 16 to 18 hrs by CLSI M07-A10 protocol based dilution method; type: functional
[5] = L-cysteine reactivity in pH 7.4 phosphate buffer at 100 uM preincubated for 1 hr followed by mono-bromobimane addition and measured after 30 mins by fluorescence based competition assay
[6] = tested on: Acinetobacter baumannii; assay: Antibacterial activity against Acinetobacter baumannii BAA-1605 after 16 to 18 hrs by CLSI M07-A10 protocol based dilution method; type: functional
[7] = target: T1, 2-dehydropantoate 2-reductase (Staphylococcus aureus) (UniProt A0A0J9X283); assay: Binding affinity to Staphylococcus aureus ATCC 29213 2-dehydropantoate 2-reductase at 10 uM in presence of 9-(Pent-4-yn-1-yl)-1a,10a-dihydro-2H-oxireno[2',3':4,5]-benzo[1,2-a]carbazole-2,10(9H)-dione after 1 hr by biotin-azide fluorescence dependent LC-MS/MS-based ABPP assay; in short: as §1
T1 sequence (whole entry): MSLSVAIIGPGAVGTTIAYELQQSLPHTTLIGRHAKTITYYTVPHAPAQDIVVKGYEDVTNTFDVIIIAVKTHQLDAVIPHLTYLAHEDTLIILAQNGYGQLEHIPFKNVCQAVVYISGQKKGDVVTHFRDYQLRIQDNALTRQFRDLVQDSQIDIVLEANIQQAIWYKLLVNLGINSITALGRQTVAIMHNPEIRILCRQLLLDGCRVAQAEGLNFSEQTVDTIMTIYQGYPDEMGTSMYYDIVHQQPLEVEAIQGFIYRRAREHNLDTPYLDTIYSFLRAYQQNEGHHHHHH

[8] = tested on: Klebsiella pneumoniae; assay: Antibacterial activity against Klebsiella pneumoniae ATCC BAA-1705 after 16 to 18 hrs by CLSI M07-A10 protocol based dilution method; type: functional
[9] = target: T2, Alkaline phosphatase synthesis transcriptional regulatory protein (Staphylococcus aureus) (UniProt W8TVM3); assay: Binding affinity to Staphylococcus aureus ATCC 29213 Transcriptional regulator PhoP at 10 uM in presence of 9-(Pent-4-yn-1-yl)-1a,10a-dihydro-2H-oxireno[2',3':4,5]-benzo[1,2-a]carbazole-2,10(9H)-dione after 1 hr by biotin-azide fluorescence dependent LC-MS/MS-based ABPP assay; in short: as §1
T2 sequence (whole entry): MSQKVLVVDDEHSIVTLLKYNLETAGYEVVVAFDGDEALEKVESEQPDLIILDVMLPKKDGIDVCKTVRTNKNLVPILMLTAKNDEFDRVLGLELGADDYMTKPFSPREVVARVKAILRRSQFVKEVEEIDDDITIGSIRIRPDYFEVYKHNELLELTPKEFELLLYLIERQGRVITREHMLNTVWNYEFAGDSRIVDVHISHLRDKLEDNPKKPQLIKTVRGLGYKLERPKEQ

[10] = tested on: Staphylococcus aureus; assay: Antibacterial activity against vancomycin-resistant Staphylococcus aureus HIP14300 after 16 to 18 hrs by CLSI M07-A10 protocol based dilution method; type: functional
[11] = tested on: Escherichia coli; assay: Antibacterial activity against Escherichia coli ATCC 25922 after 16 to 18 hrs by CLSI M07-A10 protocol based dilution method; type: functional
[12] = tested on: Staphylococcus aureus; assay: Binding affinity to Staphylococcus aureus ATCC 29213 DNA polymerase III subunit beta at 10 uM in presence of 9-(Pent-4-yn-1-yl)-1a,10a-dihydro-2H-oxireno[2',3':4,5]-benzo[1,2-a]carbazole-2,10(9H)-dione after 1 hr by biotin-azide fluorescence dependent LC-MS/MS-based ABPP assay; in short: as §1
[13] = Selectivity index, ratio of CC50 for African green monkey Vero cells to MIC90 for Staphylococcus aureus ATCC 29213; type: toxicity; conditions: read-out: Selectivity Index
[14] = tested on: Staphylococcus aureus; assay: Antibacterial activity against vancomycin-resistant Staphylococcus aureus AIS100050 after 16 to 18 hrs by CLSI M07-A10 protocol based dilution method; type: functional

SMILES: CC(C)n1c2ccccc2c2ccc3c(c21)C(=O)C1OC1C3=O (centres undefined)
- MIC [1]: 0.5 µg/mL (≈ 1.64 µM)
- CC50 at 72 h [2]: > 25 µg/mL
- Activity [3]: Active
- MIC [4]: 0.5 µg/mL (≈ 1.64 µM)
- Activity [5]: Active
- MIC [6]: 64 µg/mL (≈ 210 µM)
- Activity [7]: Active
- MIC [8]: 64 µg/mL (≈ 210 µM)
- Activity [9]: Active
- MIC [10]: 0.5 µg/mL (≈ 1.64 µM)
- MIC [11]: 64 µg/mL (≈ 210 µM)
- Activity [12]: Active
- selectivity ratio [13]: > 200
- MIC [14]: 0.5 µg/mL (≈ 1.64 µM)
